IDH1 R132H inh: inhibitors of IDH1 R132H reductase, primary screen, biochemical, plate reader, single point. Isocitrate dehydrogenase [NADP] cytoplasmic (Homo sapiens), O75874. diaphorase/resazurin fluorescence, 60 min. inhibition, % at 10 µM. actives 0.18% (n = 70,000); in the data active = inhibition above about 34%; inconclusive = no clear call, values can overlap the other calls; inactive = below about 11%;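 note: 0% = DMSO and 100% = no enzyme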
Target sequence (O75874 whole entry R132H): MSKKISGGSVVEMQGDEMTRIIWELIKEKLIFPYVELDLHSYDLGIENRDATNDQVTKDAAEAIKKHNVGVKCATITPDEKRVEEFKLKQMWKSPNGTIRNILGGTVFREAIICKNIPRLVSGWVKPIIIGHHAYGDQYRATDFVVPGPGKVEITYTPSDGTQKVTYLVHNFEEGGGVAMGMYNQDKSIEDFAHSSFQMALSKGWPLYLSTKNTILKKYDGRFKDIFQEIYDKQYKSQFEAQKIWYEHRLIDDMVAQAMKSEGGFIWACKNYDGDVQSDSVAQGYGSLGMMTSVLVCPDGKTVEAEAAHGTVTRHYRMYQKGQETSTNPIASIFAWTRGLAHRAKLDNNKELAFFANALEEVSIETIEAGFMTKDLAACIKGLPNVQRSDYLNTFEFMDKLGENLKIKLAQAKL
KDM4C inh: inhibitors of GASC-1 (KDM4C) histone demethylase, primary screen, biochemical, single concentration HTS. GST-KDM4C 2-372, H3K9me3 peptide, LANCE TR-FRET. inhibition, % at 12.5 µM. actives 0.15% (n = 96,000). AID 720574, 2013;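 active = mean replicate inhibition above about 25%, with at least 55% of replicates also reaching it, limit read from the data, passing the limit was not always enough; inconclusive = only one of those two conditions met; inactive = neither condition met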
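Material: GST-tagged GASC-1 (JMJD2C) catalytic fragment, aa 2-372 / Quantity: enzyme final amount 10 nM / Medium: HEPES buffer, pH 7.5, plus ascorbate / Doses: one test concentration per compound / Incubation: 30 min reaction, 60 min detection, RT / Measured by: LANCE TR-FRET / Read-out: inhibition from TR-FRET ratio decrease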
T cruzi growth-1: T. cruzi intracellular proliferation inhibitors, primary screen, cell-based, beta-gal Tulahuen parasites, NIH3T3 host, luminescence | actives 5.9% (n = 77,000) | T. cruzi beta-gal in NIH3T3, GalScreen luminescence, 90 h | inhibition, % at 8.34 µM;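 active = mean inhibition above about 93%, with at least 55% of replicates each passing it, limit read from the data, passing the limit was not always enough; inconclusive = only one of those two conditions holds; inactive = neither condition holds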
T cruzi growth-2: T. cruzi intracellular proliferation inhibitors, confirmation, cell-based, NIH3T3 host, beta-gal parasite, luminescence, cherry-pick | shares compounds with T cruzi growth-1 | T. cruzi beta-gal in NIH3T3, GalScreen luminescence, 90 h | inhibition, % at 8.35 µM | actives 72% (n = 5,600);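 active = mean replicate inhibition above about 95% and at least 55% of replicates individually reaching it, limit read from the data; inconclusive = only one of the two criteria is met; inactive = neither criterion is met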
T cruzi growth-3: inhibitors of intracellular T. cruzi replication, confirmation, NIH3T3 host cells, beta-gal parasites, cherry-pick, set 2; shares compounds with T cruzi growth-1; T. cruzi beta-gal in NIH3T3, GalScreen luminescence, 90 h; inhibition, % at 2.09 µM; actives 21% (n = 5,600);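 active = mean inhibition above about 95%, with at least 55% of replicates also reaching it, limit read from the data; inconclusive = meets just one of the two conditions; inactive = meets neither condition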;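 note: plate controls were neutral control median for no effect and positive control median for full effect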
3T3 cytotox: cytotoxicity in mouse NIH/3T3 fibroblasts, confirmation, cytotoxicity control for T. cruzi proliferation inhibitor project, cell-based, cherry-pick, single point | actives 14% (n = 5,600) | cytotoxicity (signal decrease), % at 8.35 µM | NIH/3T3 viability, CellTiter-Glo ATP luminescence, 90 h | shares compounds with T cruzi growth-1;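 active = mean signal decrease across replicates above about 35% based on untreated-well scatter, with enough replicates individually passing, limit read from the data; inconclusive = no rule stated though some were filed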;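 note: 0% = median of neutral control wells and 100% = median of positive control wells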
3T3 cytotox 2: NIH/3T3 fibroblast cytotoxicity, confirmation, cytotoxicity control, cell-based, cherry-pick, single point, set 2. AID 651744, 2012. NIH/3T3 viability, CellTiter-Glo ATP luminescence, 90 h. shares compounds with T cruzi growth-1. actives 56% (n = 5,600). inhibition, % at 24.9 µM;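 active = mean loss of cell viability signal at or above a set limit, and enough replicates individually reaching it; inconclusive = meets only the mean limit or only the replicate share; inactive = meets neither condition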;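 note: 0% = median of neutral control wells and 100% = median of positive control wells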
Numbers without * were called inactive; ? = inconclusive; · = no result shown. Only a selection was taken, and hits are over-represented in it overall.

SMILES	IDH1 R132H inh	KDM4C inh	T cruzi growth-1	T cruzi growth-2	T cruzi growth-3	3T3 cytotox	3T3 cytotox 2
C[C@@H]1CN([C@H](C)CO)C(=O)Cc2cc(NC(=O)c3ccncc3)ccc2O[C@H]1CN(C)Cc1ccc(Oc2ccccc2)cc1	0.2	0.1	104.8*	109.2*	36.1	4.3	102.5*
CC(C)NC(=O)N(C)C[C@@H]1Oc2cc(C#Cc3cccc(F)c3)ccc2S(=O)(=O)N([C@@H](C)CO)C[C@H]1C	3.7	-0.1	35.9	·	·	·	·
C[C@@H]1CN([C@H](C)CO)C(=O)c2cc(C#Cc3ccccc3)cnc2O[C@@H]1CN(C)C(=O)c1ccccc1F	·	0.2	-96.8	·	·	·	·
CC(=O)N(C)C[C@H]1[C@H](c2ccc(-c3ccccc3)cc2)[C@@H](CO)N1C(=O)C1CC1	·	1.6	?	15.2	-15.0	6.8	13.0
COc1ccc(NC(=O)N2CCCCN3[C@H](CO)[C@@H](c4ccc(-c5ccccc5F)cc4)[C@H]3C2)cc1	·	5.8	48.0	·	·	·	·
CC(C)CC#Cc1ccc2c(c1)O[C@H](CN(C)C(=O)Cc1ccncc1)[C@H](C)CN([C@@H](C)CO)S2(=O)=O	0.1	-1.2	100.6*	101.2*	52.6	-1.9	5.3
COCC#Cc1ccc([C@@H]2[C@@H](CO)N3CCCCN(Cc4cncnc4)C[C@@H]23)cc1	·	-0.2	105.6*	?	-11.1	7.0	-1.3
Cc1ccc(S(=O)(=O)Nc2ccc3c(c2)C(=O)N([C@H](C)CO)C[C@H](C)[C@@H](CN(C)S(=O)(=O)c2ccc(C)cc2)OCCCC[C@@H](C)O3)cc1	·	0.0	42.9	·	·	·	·
COC(=O)C[C@H]1CC[C@H]2[C@@H](COc3ccc(NS(=O)(=O)c4ccc(F)cc4)cc3C(=O)N2C)O1	·	0.0	·	·	·	·	·
C[C@H](CO)N1C[C@H](C)[C@H](CN(C)C(=O)Nc2ccc(C(F)(F)F)cc2)Oc2cc(-c3ccncc3)ccc2S1(=O)=O	1.0	-1.8	74.5	·	·	·	·
O=C(Nc1cccc(F)c1)N1CCCCN2[C@H](CO)[C@H](c3ccc(C#CC4CC4)cc3)[C@H]2C1	·	-1.0	101.8*	98.3*	99.5*	122.4*	104.1*
CN1CCCCN2[C@H](CO)[C@@H](c3ccc(/C=C/c4ccccc4)cc3)[C@H]2C1	·	-1.5	59.0	·	·	·	·
O=C(c1ccncc1)N1CC[C@@H]2[C@@H](CO)Nc3ccc(-c4ccccc4)cc3[C@@H]21	·	-1.1	69.1	·	·	·	·
C[C@H](CO)N1C[C@H](C)[C@@H](CN(C)C(=O)Nc2ccc(F)cc2)Oc2cc(-c3ccc(F)cc3)ccc2S1(=O)=O	·	0.5	117.8*	96.4*	46.2	44.2*	45.5*
C[C@@H]1CN([C@H](C)CO)C(=O)c2ccccc2-c2ccccc2CO[C@H]1CN(C)S(=O)(=O)c1cccc(C#N)c1	·	-1.2	?	47.5	28.0	5.0	22.4
C[C@@H](O)C#Cc1ccc([C@H]2[C@@H](CO)N3CCCCN(C(=O)Nc4ccccc4)C[C@H]23)cc1	·	1.3	32.7	·	·	·	·
C[C@@H]1CCCCO[C@H](CN(C)C(=O)Nc2ccc(F)cc2)[C@@H](C)CN([C@H](C)CO)C(=O)c2cc(NC(=O)NC3CCCCC3)ccc2O1	·	2.2	-7.7	·	·	·	·
C[C@H]1CN([C@@H](C)CO)C(=O)c2c(c3ccccc3n2C)-c2ccccc2CO[C@@H]1CN(C)Cc1cccnc1	·	3.3	75.9	·	·	·	·
CC(C)n1c2ccccc2c2nnc(SCC(=O)N3c4ccccc4Sc4ccccc43)nc21	-0.3	·	·	·	·	·	·
CC(C)C#Cc1ccc([C@H]2[C@@H](CO)N(C(=O)C3CCC3)[C@H]2C#N)cc1	·	-0.9	37.2	·	·	·	·
O=C(Nc1ccc(F)cc1)N1CCCCN2[C@H](CO)[C@@H](c3ccc(-c4ccccc4F)cc3)[C@@H]2C1	·	·	112.2*	100.6*	104.0*	32.2	104.3*
COc1ccc(NC(=O)N2CCCCN3[C@H](CO)[C@H](c4ccc(-c5ccccc5C)cc4)[C@@H]3C2)cc1	·	-1.0	66.5	·	·	·	·
COc1cccc(C#Cc2ccc([C@@H]3[C@H](C#N)N(C(=O)C4CC4)[C@H]3CO)cc2)c1	·	-2.0	?	93.8	111.6*	7.6	24.8*
Cc1nn(CC(O)COc2ccc3ccccc3c2)c(C)c1Br (stereo unspecified)	0.3	·	·	·	·	·	·
CC1(C)CC(=O)C(C=NCCN2CCN(C(=O)Nc3ccc(Cl)c(Cl)c3)CC2)=C(O)C1	-0.2	·	·	·	·	·	·
SMILES	IDH1 R132H inh	KDM4C inh	T cruzi growth-1	T cruzi growth-2	T cruzi growth-3	3T3 cytotox	3T3 cytotox 2
CCCN(C)C[C@@H]1Oc2cc(C#Cc3ccccc3F)ccc2S(=O)(=O)N([C@@H](C)CO)C[C@@H]1C	-0.4	-0.3	?	111.8*	88.6	23.3	105.7*
O=C(c1cccnc1)N1CCCCN2[C@H](CO)[C@@H](c3ccc(C#Cc4ccccn4)cc3)[C@H]2C1	·	-0.3	37.6	·	·	·	·
O=C(O)CCC1OC(=O)C(=O)C1c1ccccc1 (stereo unspecified)	0.1	·	·	·	·	·	·
CCCC#Cc1ccc2c(c1)O[C@H](CN(C)C(=O)NCCC)[C@@H](C)CN([C@H](C)CO)S2(=O)=O	-0.3	0.1	46.7	·	·	·	·
C[C@H]1CN([C@@H](C)CO)C(=O)CCCn2cc(nn2)CO[C@@H]1CN(C)C(=O)Nc1ccc(N2CCN(C)CC2)cc1	·	-0.1	7.3	·	·	·	·
C[C@@H]1CCCCO[C@H](CN(C)S(=O)(=O)c2ccccc2)[C@H](C)CN([C@@H](C)CO)C(=O)c2cc(NC(=O)Nc3ccc(F)cc3)ccc2O1	·	-2.9	105.1*	108.6*	65.8	-24.7	24.5
N#C[C@H]1[C@H](c2ccc(C#CCC3CCCC3)cc2)[C@@H](CO)N1C(=O)c1ccccn1	·	-2.3	97.2*	95.0*	111.4*	20.8	104.2*
N#C[C@H]1N[C@H](CO)[C@H]1c1ccc(C#CC2CCCC2)cc1	·	3.6	100.6*	98.6*	68.3	4.8	26.6*

From PubChem
